Results reported in ChEMBL document CHEMBL1909618, “Non-steroidal dissociated glucocorticoid agonists: indoles as A-ring mimetics and function-regulating pharmacophores” (Bioorg Med Chem Lett, 2011).

Assays:
[1] = target: T1, Glucocorticoid receptor (Homo sapiens) (UniProt P04150); assay: Agonist activity at glucocorticoid receptor in HFF assessed as inhibition of IL1-induced IL-6 production after 18 to 24 hrs relative to Dexamethasone; assay type: functional
T1 sequence (whole entry): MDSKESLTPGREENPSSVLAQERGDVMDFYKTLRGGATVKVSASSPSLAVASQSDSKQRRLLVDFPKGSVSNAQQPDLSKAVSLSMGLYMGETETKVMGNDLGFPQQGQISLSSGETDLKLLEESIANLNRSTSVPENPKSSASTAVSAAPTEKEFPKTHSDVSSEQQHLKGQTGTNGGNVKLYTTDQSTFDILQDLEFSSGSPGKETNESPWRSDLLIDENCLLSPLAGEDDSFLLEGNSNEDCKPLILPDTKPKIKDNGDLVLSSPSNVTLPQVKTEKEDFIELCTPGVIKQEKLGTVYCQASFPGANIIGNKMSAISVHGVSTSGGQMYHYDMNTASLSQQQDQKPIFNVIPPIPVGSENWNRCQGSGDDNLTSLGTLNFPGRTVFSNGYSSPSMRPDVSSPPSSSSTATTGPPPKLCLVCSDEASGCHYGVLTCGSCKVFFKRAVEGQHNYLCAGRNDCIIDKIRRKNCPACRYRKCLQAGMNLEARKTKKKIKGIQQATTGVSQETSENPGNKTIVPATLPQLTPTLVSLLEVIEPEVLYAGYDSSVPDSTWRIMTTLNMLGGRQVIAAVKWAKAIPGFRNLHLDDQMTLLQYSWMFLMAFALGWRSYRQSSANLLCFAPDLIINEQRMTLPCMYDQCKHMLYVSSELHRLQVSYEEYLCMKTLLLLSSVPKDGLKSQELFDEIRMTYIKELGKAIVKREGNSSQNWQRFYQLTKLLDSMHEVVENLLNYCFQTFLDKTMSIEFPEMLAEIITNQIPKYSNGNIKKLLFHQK
Method in brief: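 Human foreskin fibroblasts stimulated with IL-1 (1 ng/mL) in the presence of test compound, incubated at 37 °C for 18–24 h. IL-6 in the culture medium was quantified by electrochemiluminescence, DELFIA or ELISA. IC50 and % maximal efficacy were reported.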

Glucocorticoid receptor [2] = target: T2, Glucocorticoid receptor (Homo sapiens, UniProt P04150); assay: Transactivation activity of glucocorticoid receptor in HFF assessed as induction of aromatase activity by measuring beta-estradiol activity after 18 to 24 hrs by ELISA
T2 sequence (P04150 whole entry): T1 sequence (whole entry)

[3] = target: T1, Glucocorticoid receptor (Homo sapiens); assay: Transactivation activity of glucocorticoid receptor in HFF assessed as induction of aromatase activity by measuring beta-estradiol activity after 18 to 24 hrs by ELISA relative to Dexamethasone
Glucocorticoid receptor [4] = target: T2, Glucocorticoid receptor; assay: Displacement of tetramethylrhodamine-labeled Dexamethasone from human recombinant glucocorticoid receptor expressed in baculovirus infected insect cells by fluorescence polarization assay
Progesterone receptor = target: T3, Progesterone receptor (Homo sapiens, UniProt P06401); assay: Displacement of tetramethylrhodamine-labeled RU-486 from human recombinant progesterone receptor expressed in baculovirus infected insect cells by fluorescence polarization assay
T3 sequence (P06401 whole entry): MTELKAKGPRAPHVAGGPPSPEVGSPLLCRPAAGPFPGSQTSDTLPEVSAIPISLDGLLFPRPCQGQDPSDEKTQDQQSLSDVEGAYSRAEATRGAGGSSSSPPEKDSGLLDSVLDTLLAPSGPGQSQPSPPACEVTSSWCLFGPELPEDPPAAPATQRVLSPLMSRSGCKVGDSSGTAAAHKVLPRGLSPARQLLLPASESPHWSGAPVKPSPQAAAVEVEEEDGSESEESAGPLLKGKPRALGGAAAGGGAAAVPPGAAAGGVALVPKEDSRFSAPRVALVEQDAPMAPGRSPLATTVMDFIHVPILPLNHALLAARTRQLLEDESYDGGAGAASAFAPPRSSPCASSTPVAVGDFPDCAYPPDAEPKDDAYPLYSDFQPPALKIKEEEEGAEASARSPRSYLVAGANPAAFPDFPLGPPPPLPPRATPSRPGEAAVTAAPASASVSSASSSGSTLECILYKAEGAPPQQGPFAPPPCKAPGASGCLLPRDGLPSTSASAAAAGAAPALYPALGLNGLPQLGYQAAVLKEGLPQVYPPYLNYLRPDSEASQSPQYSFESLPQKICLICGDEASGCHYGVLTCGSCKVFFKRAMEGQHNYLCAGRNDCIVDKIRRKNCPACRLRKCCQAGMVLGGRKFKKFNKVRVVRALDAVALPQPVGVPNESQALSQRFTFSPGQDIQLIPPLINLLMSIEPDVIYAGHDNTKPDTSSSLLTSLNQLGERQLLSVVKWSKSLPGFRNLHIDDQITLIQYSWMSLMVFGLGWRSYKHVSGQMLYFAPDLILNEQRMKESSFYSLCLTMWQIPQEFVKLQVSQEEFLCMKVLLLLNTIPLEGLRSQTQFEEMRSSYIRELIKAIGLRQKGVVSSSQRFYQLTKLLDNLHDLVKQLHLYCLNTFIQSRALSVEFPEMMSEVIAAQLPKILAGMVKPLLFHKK
Method in brief: (§1)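 Fluorescence polarization competition assays with recombinant human receptors in lysates of baculovirus-infected insect cells. Reactions contained 1% DMSO and ran 1 h at room temperature.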

[5] = target: T4, Mineralocorticoid receptor (Homo sapiens, UniProt P08235); assay: Displacement of tetramethylrhodamine-labeled Dexamethasone from human recombinant mineralocorticoid receptor expressed in baculovirus infected insect cells by fluorescence polarization assay; method in brief: as §1
T4 sequence (P08235 whole entry): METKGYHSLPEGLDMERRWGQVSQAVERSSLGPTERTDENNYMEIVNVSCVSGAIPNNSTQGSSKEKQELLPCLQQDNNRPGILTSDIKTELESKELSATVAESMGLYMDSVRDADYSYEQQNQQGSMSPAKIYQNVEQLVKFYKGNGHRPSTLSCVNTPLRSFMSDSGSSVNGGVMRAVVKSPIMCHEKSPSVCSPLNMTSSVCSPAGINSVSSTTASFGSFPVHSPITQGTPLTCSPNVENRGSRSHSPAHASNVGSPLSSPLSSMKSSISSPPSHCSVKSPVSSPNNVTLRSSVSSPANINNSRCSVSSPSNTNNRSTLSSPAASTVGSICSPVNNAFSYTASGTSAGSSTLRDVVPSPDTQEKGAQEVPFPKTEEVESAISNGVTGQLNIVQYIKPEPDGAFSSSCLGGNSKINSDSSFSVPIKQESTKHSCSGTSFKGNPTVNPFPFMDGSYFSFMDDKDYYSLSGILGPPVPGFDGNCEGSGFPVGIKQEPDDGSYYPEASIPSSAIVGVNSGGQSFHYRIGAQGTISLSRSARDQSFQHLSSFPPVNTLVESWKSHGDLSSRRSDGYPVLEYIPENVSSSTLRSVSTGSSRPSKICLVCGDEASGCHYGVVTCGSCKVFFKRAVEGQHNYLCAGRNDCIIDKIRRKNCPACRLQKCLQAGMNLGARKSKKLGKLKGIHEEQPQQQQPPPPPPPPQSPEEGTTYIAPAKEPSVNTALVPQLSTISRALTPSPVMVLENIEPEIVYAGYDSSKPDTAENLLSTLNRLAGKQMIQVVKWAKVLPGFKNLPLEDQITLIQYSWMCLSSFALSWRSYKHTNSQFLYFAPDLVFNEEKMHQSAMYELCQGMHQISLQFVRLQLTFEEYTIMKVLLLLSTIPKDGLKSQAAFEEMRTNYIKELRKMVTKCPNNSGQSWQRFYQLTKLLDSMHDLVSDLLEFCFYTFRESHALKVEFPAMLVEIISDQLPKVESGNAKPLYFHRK

Glucocorticoid receptor [6] = target: T2, Glucocorticoid receptor; assay: Agonist activity at glucocorticoid receptor in HFF assessed as inhibition of IL1-induced IL-6 production after 18 to 24 hrs; assay type: functional

SMILES | Efficacy [1] [%] | EC50 (Glucocorticoid receptor [2]; read-out: EC50) [nM] | Efficacy [3] [%] | IC50 (Glucocorticoid receptor [4]) [nM] | IC50 (Progesterone receptor) [nM] | IC50 [5] [nM] | IC50 (Glucocorticoid receptor [6]) [nM] | EC50 (Glucocorticoid receptor [2])
CC(C)(C[C@](O)(Cc1cc2ccc(C#N)cc2[nH]1)C(F)(F)F)c1cc(S(C)(=O)=O)cc2c1OCC2 | – | – | – | 405 | 1400 | 405 | – | –
COc1ccc(F)cc1C(C)(C)CC(O)(Cc1cc2cccc(C)c2[nH]1)C(F)(F)F (racemic) | 26 | > 2000 | 26 | 56 | 1450 | 1040 | > 2000 | –
COc1ccc(F)cc1C(C)(C)CC(O)(Cc1cc2cccc(C(F)(F)F)c2[nH]1)C(F)(F)F (racemic) | – | > 2000 | – | 120 | 1750 | 1650 | > 2000 | –
COc1ccc(F)cc1C(C)(C)CC(O)(Cc1cc2cccc(C#N)c2[nH]1)C(F)(F)F (racemic) | 30 | > 2000 | – | 27 | > 2000 | 1420 | > 2000 | –
COc1ccc(F)cc1C(C)(C)CC(O)(Cc1cc2c(C(F)(F)F)cccc2[nH]1)C(F)(F)F (racemic) | 70 | – | 30 | 160 | > 2000 | > 2000 | 290 | Not Active
COc1ccc(F)cc1C(C)(C)CC(O)(Cc1cc2cc(C)ccc2[nH]1)C(F)(F)F (racemic) | 86 | 230 | 104 | 66 | 1800 | 1250 | 113 | –
COc1ccc(F)cc1C(C)(C)CC(O)(Cc1cc2cc(C(F)(F)F)ccc2[nH]1)C(F)(F)F (racemic) | 77 | 640 | 65 | 290 | > 2000 | > 2000 | 191 | –
COc1ccc(F)cc1C(C)(C)CC(O)(Cc1cc2ccc(C)cc2[nH]1)C(F)(F)F (racemic) | 60 | 976 | 70 | 38 | 1250 | 720 | 334 | –
COc1ccc(F)cc1C(C)(C)CC(O)(Cc1cc2ccc(C(F)(F)F)cc2[nH]1)C(F)(F)F (racemic) | – | > 2000 | – | 77 | 1600 | 910 | > 2000 | –
C[C@@H]1C[C@H]2[C@@H]3CCC4=CC(=O)C=C[C@]4(C)[C@@]3(F)[C@@H](O)C[C@]2(C)[C@@]1(O)C(=O)CO [DEXAMETHASONE] | – | – | – | – | > 2000 | – | – | –

Compounds with a lower IC50 (Progesterone receptor), results first:

Efficacy [1] [%] | EC50 (Glucocorticoid receptor [2]; read-out: EC50) [nM] | Efficacy [3] [%] | IC50 (Glucocorticoid receptor [4]) [nM] | IC50 (Progesterone receptor) [nM] | IC50 [5] [nM] | IC50 (Glucocorticoid receptor [6]) [nM] | EC50 (Glucocorticoid receptor [2]) | SMILES
20 | > 2000 | 20 | > 2000 | 1200 | 1100 | > 2000 | – | COc1ccc(F)cc1C(C)(C)C[C@](O)(Cc1cc2ccccc2[nH]1)C(F)(F)F
75 | 473 | 89 | 15 | 930 | 435 | 36 | – | COc1ccc(F)cc1C(C)(C)CC(O)(Cc1cc2cccc(F)c2[nH]1)C(F)(F)F (racemic)
91 | 9 | 110 | 30 | 350 | 415 | 6 | – | COc1ccc(F)cc1C(C)(C)CC(O)(Cc1cc2c(C)cccc2[nH]1)C(F)(F)F (racemic)
84 | 94 | 98 | 24 | 405 | 405 | 78 | – | COc1ccc(F)cc1C(C)(C)CC(O)(Cc1cc2cc(F)ccc2[nH]1)C(F)(F)F (racemic)
94 | 33 | 84 | 30 | 265 | 350 | 29 | – | COc1ccc(F)cc1C(C)(C)CC(O)(Cc1cc2ccc(F)cc2[nH]1)C(F)(F)F (racemic)
83 | 311 | 103 | 19 | 225 | 400 | 10 | – | CC(C)(CC(O)(Cc1cc2ccccc2[nH]1)C(F)(F)F)c1cccc2c1OCC2 (racemic)
90 | 125 | 98 | 8 | 255 | 265 | 21 | – | CC(C)(CC(O)(Cc1cc2ccccc2[nH]1)C(F)(F)F)c1cc(F)cc2c1OCC2 (racemic)
95 | 16 | 105 | 10 | 145 | 240 | 7 | – | Cc1cc2c(c(C(C)(C)CC(O)(Cc3cc4ccccc4[nH]3)C(F)(F)F)c1)OCC2 (racemic)
88 | 45 | 99 | 32 | 415 | 585 | 16 | – | CC(C)(CC(O)(Cc1cc2ccccc2[nH]1)C(F)(F)F)c1cc(Br)cc2c1OCC2 (racemic)
